Only some compounds are listed: those with a hit (about 3.5% of all), similar ones and a draw of the others.
esBAF inh: Bmi1 luciferase reporter increase in mESCs, primary screen, esBAF inhibitor project, mouse ES cells, Bmi1 luciferase knock-in, single point. reporter increase, % at 12.5 µM. 24 h; 100% = twice the neutral-well signal. 350,000 tested, 2% active; in the data active = activation above about 40%;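 also: a rise in the Bmi1 reporter signal indicates esBAF inhibition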
ERAP1 inh: human ERAP1 aminopeptidase inhibitors, primary screen, biochemical, single point, plate reader; 340,000 tested, 0.15% active; AID 652197, 2013; recombinant ERAP1, Leu-AMC fluorescence, 60 min; Endoplasmic reticulum aminopeptidase 1 (Homo sapiens), Q9NZ08; inhibition, % at 10.7 µM;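 active = mean replicate inhibition of at least 30%, or all replicates individually reaching that 30% level; inactive = mean below 30% and not every replicate reaching it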
Target sequence (Q9NZ08 whole entry, looked up): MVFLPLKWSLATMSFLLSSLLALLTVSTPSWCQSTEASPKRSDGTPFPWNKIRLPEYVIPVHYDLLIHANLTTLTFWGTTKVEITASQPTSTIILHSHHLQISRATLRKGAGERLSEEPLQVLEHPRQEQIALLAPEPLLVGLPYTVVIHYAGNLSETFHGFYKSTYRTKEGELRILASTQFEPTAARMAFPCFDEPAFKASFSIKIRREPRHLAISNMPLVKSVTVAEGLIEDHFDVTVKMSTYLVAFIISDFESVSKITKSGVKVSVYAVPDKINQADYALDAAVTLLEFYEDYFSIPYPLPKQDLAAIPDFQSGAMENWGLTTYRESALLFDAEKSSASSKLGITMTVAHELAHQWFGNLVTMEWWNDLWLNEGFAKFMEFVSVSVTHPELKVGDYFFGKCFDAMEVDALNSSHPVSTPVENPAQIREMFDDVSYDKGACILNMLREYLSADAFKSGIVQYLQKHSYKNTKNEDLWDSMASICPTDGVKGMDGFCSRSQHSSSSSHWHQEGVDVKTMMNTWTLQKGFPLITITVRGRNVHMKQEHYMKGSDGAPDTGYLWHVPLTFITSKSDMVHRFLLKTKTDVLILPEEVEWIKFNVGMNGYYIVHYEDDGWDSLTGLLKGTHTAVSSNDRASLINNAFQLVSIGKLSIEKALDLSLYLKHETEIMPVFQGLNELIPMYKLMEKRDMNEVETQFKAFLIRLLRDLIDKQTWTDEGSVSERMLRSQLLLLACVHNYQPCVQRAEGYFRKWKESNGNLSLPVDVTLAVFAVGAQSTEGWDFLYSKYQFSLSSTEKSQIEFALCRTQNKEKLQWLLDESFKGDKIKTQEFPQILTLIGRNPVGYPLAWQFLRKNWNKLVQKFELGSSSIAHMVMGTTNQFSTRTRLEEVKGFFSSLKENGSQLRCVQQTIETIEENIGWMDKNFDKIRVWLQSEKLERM
Cneo AK release: Cryptococcus neoformans cell lysis inducers, primary screen, AK release luminescence, single concentration | C. neoformans lysis, adenylate kinase release luminescence, 4 h; normalised: neutral wells 0, clomiphene wells 100 | lysis activity, % at 15 µM | 360,000 tested, 0.2% active | AID 651654, 2012;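 active = mean lysis activity across replicates of at least 80%, whatever share of replicates individually reach that level; inactive = mean lysis activity below 80%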
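Material: C. neoformans cells; Schedule: 4 h static compound exposure, 37 °C, read 1 h post-reagent; Measured by: adenylate kinase release luminescence; Read-out: signal increase indicating cell lysis; Controls: Clomiphene as positive lysis control.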
HIV Env fusion: inhibitors of HIV-1 Env-driven cell-cell fusion, primary screen, HeLa-JRFL effector, CEM21 target cells, luciferase | inhibition, % at 12.3 µM | 360,000 tested, 1.1% active | AID 651610, 2012;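 active = mean replicate inhibition score of at least 50 and every replicate individually at or above 50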
MITF act: activators of MITF-driven TRPM1 promoter reporter, primary screen, cell-based, SK-MEL-5, luciferase, single point; SK-MEL-5 TRPM1-promoter luciferase, 24 h; % of positive control, neutral wells = 0; activation, % at 12.5 µM; 300,000 tested, 0.75% active;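 active = mean activation of at least 80% with every replicate also reaching 80%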
Wnt bcat act: Wnt/beta-catenin pathway activators, primary screen, cell-based, plate reader, single point; Wnt/beta-catenin reporter cell assay, activator; activation, % at 9.35 µM; 300,000 tested, 1.2% active; AID 743398, 2014; in the data active = activation above about 30%, passing the limit was not always enough
Numbers stand for hits; – = inactive; ? = inconclusive; · = no result shown; [ ] = remark or other dose.

SMILES | esBAF inh | ERAP1 inh | Cneo AK release | HIV Env fusion | MITF act | Wnt bcat act
COc1ccccc1CN1C[C@@H](C)[C@@H](OC)CN(C)C(=O)c2cc(NC(C)=O)ccc2OC[C@H]1C | – | · | – | – | · | ·
CCOC(=O)c1[nH]c2ccc(Br)cc2c1NC(=O)CCN1CCN(C(=O)OCC)CC1 | – | · | – | – | – | –
COc1ccc(NC(=O)CSc2ccccn2)cc1 | – | · | – | – | · | 36
Brc1ccc2nc(-c3c[nH]c4ccccc34)cn2c1 | – | · | – | – | – | –
Nc1ccccc1N=Cc1ccc(-c2cccc(Cl)c2)o1 | 98.1 | – | – | – | – | –
COc1ccc(OCc2cc(C(=O)N3CCC(OC)CC3)no2)c2ccccc12 | 70 | – | – | · | – | –
C[C@H]1CN([C@@H](C)CO)C(=O)c2cc(C3=CCCC3)cnc2O[C@@H]1CN(C)C(=O)c1ccc2c(c1)OCO2 | – | – | – | – | · | ·
C[C@@H](NC(=O)C[C@H]1C=C[C@H](NC(=O)Cc2ccccn2)[C@H](CO)O1)c1ccccc1 | – | – | – | · | · | ·
Cc1n[nH]c(C)c1S(=O)(=O)N(CC(=O)NC1CCCC1)c1ccc(C(C)C)cc1 | – | – | – | 86 | – | –
CN(C)CCCNC(=O)C[C@@H]1CC[C@H]2[C@@H](COc3ccc(NC(=O)c4cccc(F)c4)cc3C(=O)N2C)O1 | – | – | – | – | · | ·
Cc1cccc(NC(=O)c2sc(Cl)nc2-c2ccccc2)c1 | – | · | – | · | – | ·
CCCCN1C(=O)/C(=C/C=C2/CC(C)(C)CN2C)SC1=S | 93.1 | · | · | · | – | –
CCC1=[N+](CC(=O)c2ccc(C)cc2)CCn2c(C)ccc21 | · | – | · | – | – | –
Oc1c(C(Nc2cccc(C(F)(F)F)c2)c2ccncc2)ccc2cccnc12 (stereo unspecified) | · | – | · | – | – | 53
CC(=O)C(Sc1nn(C)c(=S)s1)C(=O)Nc1ccccc1 (stereo unspecified) | 77 | · | – | – | – | ·
COc1ccc(NC(=O)N[C@H]2CC[C@@H](CCNC(=O)Cc3ccncc3)O[C@H]2CO)cc1 | – | – | – | – | · | ·
Cc1ccc(NC(=O)CN(C)S(=O)(=O)c2cccs2)cc1F | 50.8 | · | – | · | – | ·
COc1cccc(OCC(=O)O/N=C(\N)c2ccncc2)c1 | 47 | – | – | – | – | –
COc1c(Cl)cccc1-c1cn2ccc(C)cc2n1 | · | – | · | – | – | 57
C[C@@H]1CN([C@H](C)CO)S(=O)(=O)c2ccc(Br)cc2O[C@@H]1CN(C)CC1CC1 | – | – | – | – | · | ·
O=c1c2ccccc2nc(-c2ccco2)n1-c1nc2ccccc2s1 | · | · | · | – | – | –
CCOC(=O)c1ccc2nc(NC(=O)C(C)C)sc2c1 | – | – | – | – | · | ?
COc1cccc(-c2ccc3c(c2)[C@@H]2[C@@H](CCN2C(=O)c2ccccn2)[C@@H](CO)N3C)c1 | – | · | – | · | · | ·
Cc1cc2c([nH]c3ccccc32)c2c1OC(C)(C)C=C2 | 92 | – | – | · | 91 | –
O=C(NCc1ccccc1)c1ccc2c(=O)n3c(nc2c1)CCCCC3 | – | – | – | – | – | –
SMILES | esBAF inh | ERAP1 inh | Cneo AK release | HIV Env fusion | MITF act | Wnt bcat act
C/C(N)=C(/C#N)C(=O)CSc1nnc(Nc2ccccc2)s1 | · | – | · | – | – | 38.8
CC(C)(C)N1C(=O)c2ccc(C(=O)Nc3nccs3)cc2C1=O | 54 | · | – | · | 140 | ·
CCCCN(C(=O)c1cc(S(=O)(=O)N2CCCCC2)ccc1Cl)c1c(N)n(CC(C)C)c(=O)[nH]c1=O | – | – | – | – | · | –
O=C(Nc1cccnc1)c1ccccc1Oc1ccccc1 | – | · | – | – | – | ·
COCCN1Cc2cc3cc(C)ccc3nc2SC1=Nc1cccc(OC)c1 | 48.9 | · | · | – | – | –
CSCC(=O)Nc1nc(-c2ccc3c(c2)OCCO3)cs1 | · | – | · | – | – | –
COc1ccccc1-c1ccc2c(c1)O[C@@H](CN(C)C(=O)c1cccnc1)[C@@H](C)CN([C@@H](C)CO)S2(=O)=O | – | – | – | · | · | ·
COc1ccccc1N=Nc1ccc(O)c2ncccc12 | 64 | – | – | – | – | –
O=C(N/N=C/c1sc(N2CCOCC2)nc1-c1ccccc1)c1cccc(S(=O)(=O)N2CCOCC2)c1 | – | – | · | 88 | – | –
COc1ccc(-c2ccc3c(c2)[C@@H]2[C@@H](CCN2C(=O)C2CCCCC2)[C@H](CO)N3C)cc1 | – | – | – | · | · | ·
Clc1cccc(N/N=C/c2ccc(N3CCOCC3)cc2)c1 | – | – | – | · | ? | –
O=C(Nc1ccc2c(c1)CCC2)C1CCCN(c2ncccn2)C1 (stereo unspecified) | 62 | · | – | – | 86 | ·
Cc1ccc(-c2ccc(CCC(=O)O)n2-c2ccc(O)cc2)cc1 | – | · | – | – | – | ·
COc1ccc(-c2cc(=O)n(-c3nc4ccccc4[nH]3)[nH]2)cc1 | – | · | – | 66 | – | ·
O=C1NC2(CCCCC2)C(=O)N1/N=C/c1ccccc1Br | 49 | · | – | – | – | –
COCC(=O)N1CC2(C1)[C@@H](c1ccccc1)[C@@H](CO)N2Cc1ccccc1OC | · | – | · | · | · | ·
Cc1ccc(NC(=O)C(c2ccccc2)N2CCN(CC(=O)N3CCOCC3)CC2)cc1 (stereo unspecified) | – | – | – | – | – | 33
O=C1CC(c2ccsc2)c2ccc3ccccc3c2N1 (stereo unspecified) | · | – | · | – | – | –
Cc1ccc(C(=O)N/N=C\c2ccccc2[N+](=O)[O-])cn1 | 53.3 | – | · | – | – | –
COc1ccc2c3c([nH]c2c1)[C@H](CO)N(C(C)=O)CC31CCN(C(=O)Nc2ccc(F)cc2F)CC1 | · | – | · | · | · | ·
Cc1ccc(NC(=O)c2cc(-c3cccs3)on2)cc1C | 51.7 | – | – | – | 99.2 | 38.7
S=c1[nH]nc(-c2ccccc2Cl)n1/N=C/C=C/c1ccco1 | · | – | – | – | · | –
CCC(NC(=O)c1cc(COc2cc(C)c(Cl)c(C)c2)on1)c1ccncc1 (stereo unspecified) | – | – | – | – | – | –
Cc1cc2n(n1)SC(Nc1cccc3ccccc13)N2 (stereo unspecified) | 50 | · | – | – | – | 47
COc1ccc(-c2ccc(C(=O)NCc3cccs3)c3occc23)c(C)c1 | 72 | – | – | – | · | –
COC(=O)c1ccc(N2C(=O)CC(N3CCOCC3)C2=O)cc1 (stereo unspecified) | – | · | – | · | – | ·

High-throughput results (PubChem BioAssay)
